According to ChEMBL document CHEMBL4028854, “Iminothioethers as Hydrogen Sulfide Donors: From the Gasotransmitter Release to the Vascular Effects” (J Med Chem, 2017):
Activity calls are given as the source filed them. The calls are words filed in the database; no cut-off is given here.

Assays:
Thoracic aorta [1] = assay: Vasorelaxing effect in endothelium-denuded Wistar rat thoracic aorta ring assessed as reduction in KCl-induced contractile tone at 1 mM relative to KCl; assay type: functional
Thoracic aorta [2] = assay: Vasorelaxing effect in endothelium-denuded Wistar rat thoracic aorta ring assessed as reduction in KCl-induced contractile tone; assay type: functional, tissue-based
Rattus norvegicus = assay: Antihypertensive activity in Wistar rat model of L-NAME-induced hypertension assessed as decrease in basal systolic blood pressure at 133 umol/kg, ip measured at 5 mins interval for 30 mins relative to control; assay type: functional; design: scale not given: the % may be the effect or the level left
Summary of the method: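 Male 12-week-old normotensive Wistar rats (250 g), anaesthetized with sodium thiopental 60 mg/Kg. Tails warmed under an IR lamp for 15 min, and systolic pressure read by tail-cuff. Baseline taken, then L-NAME 100 mg/Kg i.p. given and pressure monitored 20 min. Test agent given i.p. in DMSO vehicle (0.33 ml/Kg). Read-outs taken every 5 min over 30 min and averaged, as % of the L-NAME-raised Psys. 6 rats/group.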

[3] = Drug metabolism in HSMC assessed as H2S release at 300 uM by WSP1 dye based spectrofluorometric method; assay type: ADME, cell-based; conditions: human
Summary of the method: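 HASMCs seeded at 30000/well on gelatine-coated culture slides; after 24 h, loaded with 100 µM WSP-1 for 30 min. Dye solution replaced by compound in HEPES-buffered saline, pH 7.4, without added thiols. H2S-evoked fluorescence (λ 465–515 nm) was read by spectrofluorometer over 1 h and expressed as fluorescence index.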

[4] = Drug metabolism in HSMC assessed as H2S release at 300 uM by WSP1/propidium iodide staining based fluorescence microscopic method; assay type: ADME, cell-based; conditions: human
Summary of the method: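 HASMCs on gelatine-coated culture slides were loaded with 100 µM WSP-1 for 30 min, then incubated with compound in HEPES-buffered saline for 1 h. Cells were washed, fixed in Bouin solution for 10 min, washed twice and counterstained with propidium iodide for nuclei. Green WSP-1 fluorescence was examined by fluorescence microscopy.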

HSMC [5] = assay: Induction of membrane hyperpolarization in HSMC at 10 uM measured every 2.5 mins for 40 mins by DiBac4(3) dye based spectrofluorometric method; assay type: functional, cell-based; conditions: Homo sapiens
Summary of the method: (§1)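 Human aortic smooth muscle cells were grown in Medium 231 with SMGS at 37 °C, 5% CO2, and seeded at 72×10^3/well on gelatin 24 h before use. Cells were loaded 1 h with DiBac4(3) 2.5 µM in HEPES buffer, pH 7.4, at room temperature. Fluorescence (ex 488/em 520 nm) was read every 2.5 min for 40 min. (Ft-F0)/F0 was calculated, and AUC expressed as % of the NS1619 10 µM response. Six experiments ×6 replicates.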

Heart = assay: Protection against angiotensin2-induced reduction in coronary flow in Langendorff perfused Wistar rat heart assessed as increase in coronary flow at 300 uM after 20 mins relative to control; assay type: functional; design: scale not given: the % may be the effect or the level left
Summary of the method: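 Langendorff-perfused hearts were equilibrated for 20 min. Coronary spasm was induced with angiotensin II 0.1 µM, kept in the perfusate throughout. Compound (300 µM) or vehicle was then added to the perfusate for 20 min. Coronary flow was expressed as % of the mean of three basal readings. Hearts from 6-9 animals/group; mean ± SE.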

[6] = Drug metabolism in HSMC assessed as H2S release at 1 mM by WSP1 dye based spectrofluorometric method; assay type: ADME, cell-based; conditions: human, 1000 µM, TDE = time-dependent effect
Summary of the method: (§2)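 Human aortic smooth muscle cells were seeded on gelatin-coated slides (30000/well). After 24 h they were loaded with WSP-1 (100 µM) for 30 min, and the supernatant was replaced by compound in HEPES standard buffer (pH 7.4). Fluorescence (λ 465-515 nm) was followed for 1 h and expressed as fluorescence index. Reference donor was used at 300 µM. Data are mean ± SE.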

[7] = Induction of intracellular cGMP level in sodium nitroprusside pretreated HSMC at 300 uM after 20 mins by ELISA (reference value: 0.446 +/- 0.005 pmol/ml); assay type: functional, Homo sapiens
HSMC [8] = assay: Induction of membrane hyperpolarization in HSMC measured every 2.5 mins for 40 mins by DiBac4(3) dye based spectrofluorometric method; assay type: functional, cell-based; conditions: Homo sapiens; summary of the method: as §1
HSMC [9] = assay: Induction of intracellular cGMP level in HSMC at 300 uM after 20 mins by ELISA; assay type: functional, cell-based; conditions: Homo sapiens
[10] = Induction of membrane hyperpolarization in HSMC at 1 mM measured every 2.5 mins for 40 mins by DiBac4(3) dye based spectrofluorometric method relative to NS1619; assay type: functional, Homo sapiens; summary of the method: as §1
[11] = Cytotoxicity in HSMC assessed as cell damage at 300 uM by propidium iodide staining based fluorescence microscopic method; conditions: human
Summary of the method: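 WSP-1-loaded human aortic smooth muscle cells were incubated with compound for 1 h. Cells were then washed, fixed in Bouin solution for 10 min, and washed twice. Nuclei were stained with propidium iodide, and slides were examined by fluorescence microscopy.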

[12] = Drug metabolism in HSMC assessed as H2S release by measuring increase in fluorescence intensity at 1 mM after 1 hr by WSP1 dye based spectrofluorometric method relative to DADS; assay type: ADME, cell-based; conditions: human, 1000 µM; summary of the method: as §2

For `N=C(SCc1ccc2ccccc2c1)c1cccs1`, the Emax at 1000 µM (Thoracic aorta [1]) was 20.4%.
Compound `N=C(SCc1ccccc1)c1cccs1` has an IC50 (Thoracic aorta [2]) of 263 µM and an Emax at 1000 µM (Thoracic aorta [1]) of 89.9%.
`Oc1ccc(C(=S)NCc2ccccc2)cc1` showed an IC50 (Thoracic aorta [2]) of 347 µM and an Emax at 1000 µM (Thoracic aorta [1]) of 88.2%.
`S=C(NCc1ccccc1)c1cccs1` gave an IC50 (Thoracic aorta [2]) of 240 µM and an Emax at 1000 µM (Thoracic aorta [1]) of 91.7%.
With `C=CCSSCC=C` [DIALLYLDISULFIDE] the Activity (Rattus norvegicus) was 39%, the Drug metabolism [3] was “Metabolite_Detected” and the Emax at 1000 µM (Thoracic aorta [1]) was 41.7%. The Drug metabolism [4] was “Metabolite_Detected”.
`N=C(SCc1ccccc1)c1ccc(O)cc1` showed an IC50 (Thoracic aorta [2]) of 490 µM and an Emax at 1000 µM (Thoracic aorta [1]) of 82.1%.
With `O=c1[nH]c2cc(C(F)(F)F)ccc2n1-c1cc(C(F)(F)F)ccc1O` the Activity (HSMC [5]) was “Active”.
With `COc1ccc(C(=N)SCc2ccccc2)cc1` the Activity (Rattus norvegicus) was 36%, the IC50 (Thoracic aorta [2]) was 257 µM and the Activity (Heart) was “<=165%”. The Emax at 1000 µM (Thoracic aorta [1]) was 89.9%, the Drug metabolism [4] was “Metabolite_Detected” and the Drug metabolism [6] was “Tde”. The Activity [7] was 0.489 pmol/mL, the Activity (HSMC [8]) was “Dose-dependent effect” and the Activity (HSMC [9]) was “inactive”. It also gave an Activity [10] of 149%.
`S=C(NCc1ccccc1)c1ccccc1` gave an IC50 (Thoracic aorta [2]) of 162 µM and an Emax at 1000 µM (Thoracic aorta [1]) of 92.7%.
Work on `N=C(SCc1ccccc1)c1ccccc1` yielded an IC50 (Thoracic aorta [2]) of 427 µM and an Emax at 1000 µM (Thoracic aorta [1]) of 86.5%.
Work on `COc1ccc(C(=S)NCc2ccccc2)cc1` yielded an IC50 (Thoracic aorta [2]) of 129 µM and an Emax at 1000 µM (Thoracic aorta [1]) of 96.8%.
With `N=C(Sc1ccccc1)c1cccs1` the Activity (Rattus norvegicus) was “inactive”, the Activity [11] was “Toxic” and the IC50 (Thoracic aorta [2]) was 631 µM. For the same compound, the Activity (Heart) was “inactive”, the Emax at 1000 µM (Thoracic aorta [1]) was 99.7% and the Drug metabolism [6] was “Tde”. The Activity [7] was 0.667 pmol/mL, the Activity (HSMC [8]) was “Dose-dependent effect” and the Activity (HSMC [9]) was “inactive”. For the same compound, the Activity [10] was 36% and the “fold change (FC)” value [12] was 50.
